Laboratory results taken from ChEMBL document CHEMBL1781965, “Onoceranoid-type triterpenoids from Lansium domesticum” (2011).
In brackets after ≈: the same amount, converted by molar mass.

Key:
Type in all cases: functional
[1] = test system: Staphylococcus epidermidis; assay: Antibacterial activity against Staphylococcus epidermidis ATCC 12228 after 18 hrs by microdilution assay; conditions: ATCC 12228, 18 h
Summary of the method: (§1)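 Broth microdilution in Mueller Hinton broth, inoculum 5 × 10^5–10^6 cfu/mL final, compounds dissolved in DMSO (at most 1% in the solution), 37 °C for 18 h aerobically. Blank controls received DMSO alone; magnolol served as positive control.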

Escherichia coli = assay: Antibacterial activity against Escherichia coli ATCC 25922 after 18 hrs by microdilution assay; conditions: ATCC 25922, 18 h; summary of the method: as §1
Bacillus cereus = assay: Antibacterial activity against Bacillus cereus clinical isolate after 18 hrs by microdilution assay; summary of the method: as §1
Shigella flexneri = assay: Antibacterial activity against Shigella flexneri ATCC 12022 after 18 hrs by microdilution assay; conditions: ATCC 12022, 18 h; summary of the method: as §1
Alcaligenes faecalis = assay: Antibacterial activity against Alcaligenes faecalis ATCC 8750 after 18 hrs by microdilution assay; conditions: ATCC 8750, 18 h; summary of the method: as §1
Bacillus subtilis = assay: Antibacterial activity against Bacillus subtilis ATCC 6633 after 18 hrs by microdilution assay; conditions: ATCC 6633, 18 h; summary of the method: as §1
Micrococcus luteus = assay: Antibacterial activity against Micrococcus luteus ATCC 9341 after 18 hrs by microdilution assay; conditions: ATCC 9341, 18 h; summary of the method: as §1
Staphylococcus aureus [2] = assay: Antibacterial activity against Micrococcus pyogenes clinical isolate after 18 hrs by microdilution assay; summary of the method: as §1
Pseudomonas aeruginosa = assay: Antibacterial activity against Pseudomonas aeruginosa ATCC 14502 after 18 hrs by microdilution assay; conditions: ATCC 14502, 18 h; summary of the method: as §1
Serratia marcescens = assay: Antibacterial activity against Serratia marcescens ATCC 25419 after 18 hrs by microdilution assay; conditions: ATCC 25419, 18 h; summary of the method: as §1
Staphylococcus aureus [3] = assay: Antibacterial activity against Staphylococcus aureus ATCC 25923 after 18 hrs by microdilution assay; conditions: ATCC 25923, 18 h; summary of the method: as §1

Compound | MIC [1] [µg/mL] | MIC (Escherichia coli) [µg/mL] | MIC (Bacillus cereus) [µg/mL] | MIC (Shigella flexneri) [µg/mL] | MIC (Alcaligenes faecalis) [µg/mL] | MIC (Bacillus subtilis) [µg/mL] | MIC (Micrococcus luteus) [µg/mL] | MIC (Staphylococcus aureus [2]) [µg/mL] | MIC (Pseudomonas aeruginosa) [µg/mL] | MIC (Serratia marcescens) [µg/mL] | MIC (Staphylococcus aureus [3]) [µg/mL]
C=C1CC[C@H]2C(C)(C)C(=O)CC[C@]2(C)[C@H]1CCC1=C(C)[C@H](O)C[C@@H](C(=C)C)[C@]1(C)CCC(=O)OC [LAMESTICUMIN E] | > 50 | > 50 | 3.12 (≈ 6.44 µM) | > 50 | > 50 | 12.5 (≈ 25.8 µM) | > 50 | 6.25 (≈ 12.9 µM) | > 50 | > 50 | > 50
C=C(C)[C@@H]1CC=C(C)[C@H](CC[C@H]2C(=C)CC[C@@H](C(C)(C)O)[C@]2(C)CCC(=O)OCC)[C@@]1(C)CCC(=O)O | 12.5 (≈ 24.2 µM) | > 50 | 3.12 (≈ 6.04 µM) | > 50 | > 50 | 12.5 (≈ 24.2 µM) | > 50 | 50 (≈ 96.8 µM) | > 50 | > 50 | > 50
C=C(C)[C@@H]1CC=C(C)[C@H](CC[C@H]2C(=C)CC[C@H]3C(C)(C)[C@@H](O)CC[C@]23C)[C@@]1(C)CCC(=O)OCC [ETHYL LANSIOLATE] | 12.5 (≈ 25.8 µM) | > 50 | 3.12 (≈ 6.44 µM) | > 50 | > 50 | 3.12 (≈ 6.44 µM) | 6.25 (≈ 12.9 µM) | 3.12 (≈ 6.44 µM) | > 50 | > 50 | 6.25 (≈ 12.9 µM)
C=CCc1ccc(O)c(-c2cc(CC=C)ccc2O)c1 [MAGNOLOL] | 12.5 (≈ 46.9 µM) | > 50 | 12.5 (≈ 46.9 µM) | > 50 | > 50 | 12.5 (≈ 46.9 µM) | 12.5 (≈ 46.9 µM) | 25 (≈ 93.9 µM) | > 50 | > 50 | 25 (≈ 93.9 µM)
C=C1CC[C@H]2C(C)(C)[C@@H](O)CC[C@]2(C)[C@H]1CC[C@H]1C(C)=CC[C@@H](C(C)(C)O)[C@]1(C)CCC(=O)OC [LAMESTICUMIN B] | 12.5 (≈ 25.6 µM) | > 50 | 3.12 (≈ 6.38 µM) | > 50 | > 50 | 3.12 (≈ 6.38 µM) | 3.12 (≈ 6.38 µM) | 3.12 (≈ 6.38 µM) | > 50 | > 50 | 6.25 (≈ 12.8 µM)
C=C(C)[C@@H]1CCC(=C)[C@H](CC[C@H]2C(C)=CC[C@@H](C(=C)C)[C@]2(C)CCC(=O)O)[C@@]1(C)CCC(=O)OCC | 12.5 (≈ 25.1 µM) | > 50 | 3.12 (≈ 6.26 µM) | > 50 | > 50 | 12.5 (≈ 25.1 µM) | > 50 | 12.5 (≈ 25.1 µM) | > 50 | > 50 | 50 (≈ 100 µM)
C=C(C)[C@@H]1CC=C(C)[C@H](CC[C@H]2C(=C)CC[C@@H](C(C)(C)O)[C@]2(C)CCC(=O)OC)[C@@]1(C)CCC(=O)O [LAMESTICUMIN A] | 12.5 (≈ 24.9 µM) | > 50 | 3.12 (≈ 6.21 µM) | > 50 | > 50 | 3.12 (≈ 6.21 µM) | 6.25 (≈ 12.4 µM) | 3.12 (≈ 6.21 µM) | > 50 | > 50 | 6.25 (≈ 12.4 µM)
CC1=CC[C@H]2C(C)(C)C(=O)CC[C@]2(C)[C@H]1CC/C=C(\C)CC/C=C(\C)CC[C@@H](O)C(C)(C)O [LAMESTICUMIN F] | > 50 | > 50 | 3.12 (≈ 6.8 µM) | > 50 | > 50 | 12.5 (≈ 27.2 µM) | > 50 | > 50 | > 50 | > 50 | > 50
C=C1CC[C@H]2C(C)(C)[C@@H](O)CC[C@]2(C)[C@H]1CCC1=C(C)C(=O)C[C@H]2C(C)(C)C(=O)CC[C@]12C [LAMESTICUMIN C] | 12.5 (≈ 27.5 µM) | > 50 | 3.12 (≈ 6.86 µM) | > 50 | > 50 | 3.12 (≈ 6.86 µM) | 6.25 (≈ 13.7 µM) | 3.12 (≈ 6.86 µM) | > 50 | > 50 | 6.25 (≈ 13.7 µM)
C=C1CC[C@H]2C(C)(C)C(=O)CC[C@]2(C)[C@H]1CCC1=C(C)[C@H](O)C[C@H]2C(C)(C)C(=O)CC[C@]12C [LAMESTICUMIN D] | > 50 | > 50 | 3.12 (≈ 6.86 µM) | > 50 | > 50 | 6.25 (≈ 13.7 µM) | > 50 | > 50 | > 50 | > 50 | > 50
